Test results as given in ChEMBL document CHEMBL4130485, “Inhibitors of Yellow Fever Virus replication based on 1,3,5-triphenyl-4,5-dihydropyrazole scaffold: Design, synthesis and antiviral evaluation” (Eur J Med Chem, 2017).

Experiments:
[1] = Cytotoxicity against African green monkey Vero 76 cells assessed as decrease in cell viability after 48 to 96 hrs by MTT assay; format: cell-based; settings: chlorocebus sabaeus
How it was run: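 Vero 76 cells seeded at 5×10^5 cells/mL in D-MEM with 10% FBS and incubated with serial compound dilutions at 37 °C, 5% CO2. Viability read by MTT after 48–96 h. CC50 by linear regression versus untreated controls.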

[2] = Cytotoxicity against golden hamster BHK21 cells assessed as decrease in cell viability after 72 hrs by MTT assay; format: cell-based, Mesocricetus auratus, BHK-21
How it was run: (§1)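 Uninfected MDBK (6×10^5 cells/mL, 10% horse serum) or BHK (1×10^6 cells/mL, 10% FBS) cells in MEM-Earle with serial compound dilutions at 37 °C, 5% CO2, run in parallel with the antiviral assays. Viability read by MTT after 72 h. CC50 by linear regression; mean of three determinations.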

Yellow fever virus [3] = assay: Antiviral activity against Yellow fever virus 17D vaccine (Stamaril Pasteur J07B01) infected in golden hamster BHK21 cells assessed as protection against virus-induced cytopathic effect after 3 to 4 days by MTT assay; format: functional, organism-based; settings: BHK-21
How it was run: (§2)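 BHK-21 cells (MDBK for BVDV) seeded at 5×10^4 (BHK) or 3×10^4 (MDBK) cells/well and grown overnight to confluence. Infected at m.o.i. 0.01 in maintenance MEM-Earle with 0.5% inactivated FBS. Serial compound dilutions added 2 h later (final 100, 20, 4, 0.8 µM; DMSO ≤0.1%). Viability read by MTT after 3–4 days at 37 °C. EC50 obtained by linear regression against untreated controls; mean of three determinations.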

[4] = Cytotoxicity against bovine MDBK cells assessed as decrease in cell viability after 72 hrs by MTT assay; format: cell-based, Bos taurus; settings: cattle; how it was run: as §1
[5] = test system: Bovine viral diarrhea virus 1; assay: Antiviral activity against Bovine viral diarrhea virus NADL ATCC VR 534 infected in bovine MDBK cells assessed as protection against virus-induced cytopathic effect after 3 to 4 days by MTT assay; format: functional, organism-based, Bovine viral diarrhea virus 1-NADL; settings: Bovine viral diarrhea virus isolates and strains, ATCC VR 534, MDBK; how it was run: as §2
[6] = Cytotoxicity against human MT4 cells assessed as decrease in cell viability after 96 hrs by MTT assay; format: cell-based
How it was run: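 Exponentially growing MT-4 cells seeded at 1×10^5 cells/mL in RPMI-1640 with 10% FBS and incubated with serial compound dilutions at 37 °C, 5% CO2. Viability read by MTT after 96 h. CC50 by linear regression versus untreated controls.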

[7] = test system: Human immunodeficiency virus 1; assay: Antiviral activity against HIV1 3B infected in human MT4 cells assessed as protection against virus-induced cytopathic effect after 4 days by MTT assay; format: functional, organism-based; settings: Human immunodeficiency virus 1, 3B, MT4, 96 h
How it was run: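 MT-4 cells (1×10^4/well) in RPMI with serial compound dilutions, infected with 100 CCID50 HIV-1 (m.o.i. 0.01). Viability read by MTT after 4 days at 37 °C. EC50 for 50% protection from cytopathicity obtained by linear regression versus untreated controls; mean of three determinations.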

[8] = test system: Mammalian orthoreovirus 1; assay: Antiviral activity against Reovirus 1 infected in golden hamster BHK21 cells assessed as protection against virus-induced cytopathic effect after 3 to 4 days by MTT assay; format: functional, organism-based; settings: Mammalian orthoreovirus 1, BHK-21; how it was run: as §2
[9] = Antiviral activity against Human enterovirus B Faulkner ATCC VR 185 infected in African green monkey Vero 76 cells assessed as protection against virus-induced cytopathic effect after 3 days by crystal violet staining-based plaque reduction assay; format: functional, cell-based; settings: Faulkner ATCC VR 185, Vero 76, 72 h
Enterovirus C = assay: Antiviral activity against Enterovirus C Sabin […] infected in African green monkey Vero 76 cells assessed as protection against virus-induced cytopathic effect after 2 days by crystal violet staining-based plaque reduction assay; format: functional, organism-based; settings: Vero 76, 48 h
Vaccinia virus = assay: Antiviral activity against Vaccinia virus Lister ATCC VR 1549 infected in African green monkey Vero 76 cells assessed as protection against virus-induced cytopathic effect after 3 days by crystal violet staining-based plaque reduction assay; format: functional, organism-based; settings: Orthopoxvirus vaccinia, ATCC VR 1549, Vero 76, 72 h
Human alphaherpesvirus 1 = assay: Antiviral activity against Human herpesvirus 1 KOS ATCC VR 1493 infected in African green monkey Vero 76 cells assessed as protection against virus-induced cytopathic effect after 3 days by crystal violet staining-based plaque reduction assay; format: functional, organism-based; settings: Human alphaherpesvirus 1, KOS, Vero 76, 72 h
[10] = test system: Vesicular stomatitis Indiana virus; assay: Antiviral activity against Vesicular stomatitis virus Indiana ATCC VR 158 infected in African green monkey Vero 76 cells assessed as protection against virus-induced cytopathic effect after 2 days by crystal violet staining-based plaque reduction assay; format: functional, organism-based; settings: ATCC VR 158, Vero 76, 48 h
Human orthopneumovirus = assay: Antiviral activity against Human respiratory syncytial virus A2 ATCC VR 1540 infected in African green monkey Vero 76 cells assessed as protection against virus-induced cytopathic effect after 5 days by crystal violet staining-based plaque reduction assay; format: functional, organism-based; settings: ATCC VR 1540, Vero 76, 120 h
Yellow fever virus [11] = assay: Potency index, ratio of azauridine EC50 to compound EC50 for Yellow fever virus 17D vaccine (Stamaril Pasteur J07B01); format: functional
[12] = Selectivity index, ratio of CC50 for golden hamster BHK21 cells to EC50 for Yellow fever virus 17D; format: toxicity; settings: read-out: Ratio CC50/EC50
How it was run: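 Selectivity index calculated as BHK-21 CC50 divided by YFV EC50, both from MTT assays.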

dengue virus type 2 = assay: Antiviral activity against Dengue virus type 2 clinical isolate infected in golden hamster BHK21 cells assessed as protection against virus-induced cytopathic effect after 3 to 4 days by MTT assay; format: functional, organism-based; settings: BHK-21; how it was run: as §2
West Nile virus = assay: Antiviral activity against West Nile virus clinical isolate infected in golden hamster BHK21 cells assessed as protection against virus-induced cytopathic effect after 3 to 4 days by MTT assay; format: functional, organism-based; settings: BHK-21; how it was run: as §2

SMILES | CC50 [1] | CC50 at 72 h [2] | EC50 (Yellow fever virus [3]) | CC50 at 72 h [4] | EC50 [5] | CC50 at 96 h [6] | EC50 [7] | EC50 [8] | EC50 [9] | EC50 (Enterovirus C) | EC50 (Vaccinia virus) | EC50 (Human alphaherpesvirus 1) | EC50 [10] | EC50 (Human orthopneumovirus) | Ratio EC50 (Yellow fever virus [11]) | selectivity ratio [12] | EC50 (dengue virus type 2) | EC50 (West Nile virus)
COc1c(C)c2c(c(O)c1C/C=C(\C)CCC(=O)O)C(=O)OC2 [MYCOPHENOLIC ACID] | 9 µM |  |  |  |  |  |  |  |  |  |  |  |  |  |  |  |  | 
NS(=O)(=O)c1ccc(N2N=C(c3ccccc3)CC2c2cccc(F)c2)cc1 (stereo unspecified) | 24 µM | 15 µM | ≥ 15 µM | 20 µM | > 20 µM | 44 µM | 13 µM | > 15 µM | > 24 µM | > 24 µM | > 24 µM | > 24 µM | > 24 µM | > 24 µM | 10 |  |  | 
NS(=O)(=O)c1ccc(N2N=C(c3ccccc3)CC2c2ccc(F)cc2)cc1 (stereo unspecified) | 23 µM | 12 to 13 µM | 2.6 µM | 18 µM | > 18 µM | 45 µM | > 45 µM | > 12 µM | > 23 µM | > 23 µM | > 23 µM | > 23 µM | > 23 µM | > 23 µM | 10 | 5 | > 13 µM | > 13 µM
NS(=O)(=O)c1ccc(N2N=C(c3ccccc3)CC2c2ccccc2)cc1 (stereo unspecified) | 22 µM | 15 µM | > 15 µM | 16 µM | > 16 µM | 42 µM | > 42 µM | > 15 µM | > 22 µM | > 22 µM | > 22 µM | > 22 µM | > 22 µM | > 22 µM | 10 |  |  | 
Nc1nc2c(ncn2COCCO)c(=O)[nH]1 [ACYCLOVIR] | > 100 µM |  |  |  |  |  |  |  |  |  |  | 1.8 µM |  |  |  |  |  | 
NS(=O)(=O)c1ccc(N2N=C(c3ccc(Oc4ccccc4)cc3)CC2c2ccc(Cl)cc2)cc1 (stereo unspecified) | 88 µM | 7 to 8 µM | 1.9 µM | 19 µM | > 19 µM | 9 µM | > 9 µM | > 7 µM | > 88 µM | > 88 µM | > 88 µM | > 88 µM | > 88 µM | > 88 µM | 10 | 4.2 | > 8 µM | > 8 µM
NS(=O)(=O)c1ccc(N2N=C(c3ccc(Oc4ccccc4)cc3)CC2c2cccc(Cl)c2)cc1 (stereo unspecified) | 88 µM | 9 to 10 µM | 2.2 µM | 6 µM | > 6 µM | 8 µM | > 8 µM | > 9 µM | > 88 µM | > 88 µM | > 88 µM | > 88 µM | > 88 µM | > 88 µM | 10 | 4.5 | > 10 µM | > 10 µM
Cc1ccc(C2CC(c3ccccc3)=NN2c2ccc(S(N)(=O)=O)cc2)cc1 (stereo unspecified) | 20 µM | 7 to 8 µM | 2.2 µM | 32 µM | > 32 µM | 40 µM | > 40 µM | > 7 µM | > 20 µM | > 20 µM | > 20 µM | > 20 µM | > 20 µM | > 20 µM | 10 | 3.6 | > 8 µM | > 8 µM
NS(=O)(=O)c1ccc(N2N=C(c3ccccc3)CC2c2ccc(Cl)cc2)cc1 (stereo unspecified) | 21 µM | 32 µM | > 32 µM | 11 µM | > 11 µM | 36 µM | > 36 µM | > 32 µM | > 21 µM | > 21 µM | > 21 µM | > 21 µM | > 21 µM | > 21 µM | 10 |  |  | 
C[C@@]1(O)[C@H](O)[C@@H](CO)O[C@H]1n1cnc2c(=O)[nH]c(N)nc21 [2'-B-METHYL-GUANOSINE] |  |  |  |  |  |  |  |  |  |  |  |  |  |  |  |  | 1.7 µM | 0.8 µM
Cc1ccccc1C1CC(c2ccc(OCc3ccccc3)cc2)=NN1c1ccc(S(N)(=O)=O)cc1 (stereo unspecified) | 100 µM | 20 to 22 µM | 1.8 µM | > 100 µM | > 100 µM | ≥ 100 µM | > 100 µM | > 20 µM | > 100 µM | > 100 µM | > 100 µM | > 100 µM | > 100 µM | > 100 µM | 10 | 12.2 | > 22 µM | > 22 µM
NS(=O)(=O)c1ccc(N2N=C(c3ccc(OCc4ccccc4)cc3)CC2c2ccc(F)cc2)cc1 (stereo unspecified) | 90 µM | 60 to 69 µM | 1.9 µM | > 100 µM | > 100 µM | > 100 µM | > 100 µM | > 69 µM | > 90 µM | > 90 µM | > 90 µM | > 90 µM | > 90 µM | > 90 µM | 10 | 31.6 | > 60 µM | > 60 µM
Cc1ccccc1C1CC(c2ccccc2)=NN1c1ccc(S(N)(=O)=O)cc1 (stereo unspecified) | 24 µM | 14 µM | 2.2 µM | 18 µM | > 18 µM | 43 µM | > 43 µM | > 14 µM | > 24 µM | > 24 µM | > 24 µM | > 24 µM | > 24 µM | > 24 µM | 10 | 6.4 | > 14 µM | > 14 µM
NS(=O)(=O)c1ccc(N2N=C(c3ccccc3)CC2c2ccccc2F)cc1 (stereo unspecified) | 28 µM | 21 µM | > 21 µM | 19 µM | > 19 µM | 42 µM | > 42 µM | > 21 µM | > 28 µM | > 28 µM | > 28 µM | > 28 µM | > 28 µM | > 28 µM | 10 |  |  | 
Cc1cccc(C2CC(c3ccccc3)=NN2c2ccc(S(N)(=O)=O)cc2)c1 (stereo unspecified) | 25 µM | 25 µM | > 25 µM | 23 µM | > 23 µM | 37 µM | > 37 µM | > 25 µM | > 25 µM | > 25 µM | > 25 µM | > 25 µM | > 25 µM | > 25 µM | 10 |  |  | 
